pIC50: −log10 of the molar value.
How the values were obtained:
[1] = Inhibition of Varicella zoster virus thymidine kinase; parameters: species or system Human alphaherpesvirus 3
How it was run: (§1)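 Purified recombinant VZV TK (7.75 ng), HSV-1 TK (226 ng) or human cytosolic TK-1 (455 ng) in 50 mM Tris-HCl pH 8.0, 2.5 mM MgCl2, 10 mM DTT, 2.5 mM ATP, 1 mg/mL BSA, 10 mM NaF, with 1 µM final [CH3-3H]dThd substrate. Incubated 30 min at 37 °C with varied compound concentrations; the reaction was linear over this time. Product bound on DE-81 filters, washed, and counted by liquid scintillation. Result reported as IC50.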

[2] = Inhibition of HSV1 thymidine kinase; parameters: species or system Human alphaherpesvirus 1; how it was run: as §1
[3] = molecular target: T1, Thymidine kinase, cytosolic (Homo sapiens, UniProt P04183); assay: Inhibition of human cytosolic thymidine kinase 1; how it was run: as §1
T1 sequence (P04183 whole entry): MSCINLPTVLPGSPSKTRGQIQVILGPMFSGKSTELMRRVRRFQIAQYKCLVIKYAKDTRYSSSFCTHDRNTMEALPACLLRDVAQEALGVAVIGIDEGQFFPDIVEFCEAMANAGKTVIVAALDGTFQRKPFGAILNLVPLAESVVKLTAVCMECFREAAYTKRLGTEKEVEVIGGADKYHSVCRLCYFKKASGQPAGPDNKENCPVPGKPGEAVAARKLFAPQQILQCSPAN

Row | Structure (SMILES) | pIC50 [1] | pIC50 [2] | pIC50 [3]
1 | O=c1nc2oc(-c3ccc(O)cc3)cc2cn1[C@H]1C[C@H](O)[C@@H](CO)O1 | 6.40 | < 3.30 | < 3.30
2 | COc1ccc(-c2cc3cn([C@H]4C[C@H](O)[C@@H](CO)O4)c(=O)nc3o2)cc1 | 5.82 | < 3.30 | < 3.30
3 | O=c1nc2oc(-c3ccc(OCCF)cc3)cc2cn1[C@H]1C[C@H](O)[C@@H](CO)O1 | 5.38 | < 3.30 | < 3.30

Reference: ChEMBL document CHEMBL1138348, “A p-[18F]fluoroethoxyphenyl bicyclic nucleoside analogue as a potential positron emission tomography imaging agent for varicella-zoster virus thymidine kinase gene expression” (J Med Chem, 2007)
